OX1R antag-1: blocks the human orexin 1 receptor. O43613. CHO/OX1R cells, Fluo-8 calcium fluorescence, orexin A. inhibition, % at 5 µM. 330,000 compounds, 0.43% hits. AID 434989;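 active means inhibition above its plate's threshold, mean inhibition of all tested compounds on the plate plus 3 SD, cut at about 37% in these data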;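 further: 0% = orexin A challenge wells and 100% = SB-334867-A antagonist wells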
EP2 mod: EP2 receptor (human) modulation; P43116; EP2-expressing cells, cAMP HTRF FRET, PGE2 co-stimulation; induction, % at 25 µM; 260,000 compounds, 0.83% hits; AID 940;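 active means compounds whose cAMP rise, as percent of the full-agonist control response, exceeds 60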;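 further: rat C6 glioma line stably carrying human EP2 under a CMV promoter; the protocol text gives 20 µM as final concentration; 100% = response of wells given 1 µM PGE2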
Target sequence (P43116 whole entry, looked up): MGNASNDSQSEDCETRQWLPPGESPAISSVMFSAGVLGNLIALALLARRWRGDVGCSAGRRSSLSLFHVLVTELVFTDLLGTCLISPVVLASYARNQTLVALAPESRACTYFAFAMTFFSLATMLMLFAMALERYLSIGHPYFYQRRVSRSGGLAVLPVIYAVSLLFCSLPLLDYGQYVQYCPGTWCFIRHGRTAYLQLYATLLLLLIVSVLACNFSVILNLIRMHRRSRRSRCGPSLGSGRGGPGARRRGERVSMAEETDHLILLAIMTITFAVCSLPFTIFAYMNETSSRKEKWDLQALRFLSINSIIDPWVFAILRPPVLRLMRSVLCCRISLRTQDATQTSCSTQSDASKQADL
OX1R antag-2: antagonists of human orexin 1 receptor (OX1R). O43613. inhibition, % at 6.6 µM. 330,000 compounds, 1.8% hits. OX1R-expressing cells, FRET antagonist read-out. AID 485270; in the data active means inhibition mostly above about 38%, no sharp cut-off; inactive means mostly below about 40%;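 further: 0% = agonist challenge alone and 100% = reference antagonist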
CHO parental Ca: signal in parental CHO cells, OX1R antagonist counter-screen. parental CHO-K1, ATP-induced calcium, Fluo-8 fluorescence. inhibition, % at 5.6 µM. 330,000 compounds, 0.63% hits. AID 463079;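 active means inhibition above that plate's mean sample inhibition plus 3 SD, cut at about 26% in these data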;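 further: 0% = ATP-challenged DMSO wells and 100% = DMSO wells without ATP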
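Assay system: untransfected parental CHO cell line. Also added: ATP agonist challenge. Dosing: one dose, 5.6 µM nominal. Measured by: Fluo-8 fluorescence. Read-out: % inhibition. Benchmarks: ATP wells versus no-ATP DMSO wells. Repeats: no replicates.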
PGE2 EP2 inh: blocks the human prostaglandin E2 receptor EP2; P43116; C6 glioma cells expressing human EP2, cAMP TR-FRET; cells stimulated with saturating PGE2; inhibition, % at 25 µM; 260,000 compounds, 0.52% hits; AID 1422;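 active means percent inhibition above 40 after rounding to a whole number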;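 further: rat C6 glioma host cells with rolipram phosphodiesterase inhibitor present; the protocol text gives 20 µM as final concentration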
GPR7 antag: blocks human GPR7 receptor signaling | inhibition, % at 4.4 µM | P48145 | 290,000 compounds, 1.1% hits | AID 1861 | GPR7-expressing cells, fluorescence antagonist assay; in the data active means inhibition above about 16%, passing the limit was not always enough;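 further: cells stimulated with the agonist NPW; 0% = agonist with vehicle and 100% = vehicle without agonist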
Target sequence (P48145 whole entry, looked up): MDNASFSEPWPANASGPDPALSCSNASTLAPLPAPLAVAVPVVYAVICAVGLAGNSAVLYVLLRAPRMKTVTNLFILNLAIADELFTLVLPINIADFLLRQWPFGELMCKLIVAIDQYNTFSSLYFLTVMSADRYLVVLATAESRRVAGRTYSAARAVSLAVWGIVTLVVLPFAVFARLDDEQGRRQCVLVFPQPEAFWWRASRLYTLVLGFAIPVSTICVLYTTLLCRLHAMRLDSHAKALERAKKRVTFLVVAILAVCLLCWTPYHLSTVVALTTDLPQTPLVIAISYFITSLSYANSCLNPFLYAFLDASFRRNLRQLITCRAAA
An asterisk follows results filed as active; . = no result given; ! = not confirmed by another sample. Compounds with a hit are over-represented: about 3.7% of the library has one in this group of screens.

SMILES | OX1R antag-1 | EP2 mod | OX1R antag-2 | CHO parental Ca | PGE2 EP2 inh | GPR7 antag
Cc1ccc(C(=O)COC(=O)c2ccc3c(c2)C(=O)N(c2cccc4ncccc24)C3=O)cc1C | -7.4 | 31.5 | 13.6 | -7.6 | 3.9 | 16.2
Cc1ccccc1-c1nc(CN2CCSCC2)c(C)o1 | -13.3 | 0.6 | 13.8 | -10.6 | 10.2 | -2.4
N#Cc1nc(-c2ccccc2)oc1N1CCC(C(N)=O)CC1 | -17.0 | . | 5.7 | -5.6 | . | -9.2
C/C(CCC(=O)O)=N/Nc1ccc([N+](=O)[O-])cc1[N+](=O)[O-] | -2.4 | -14.1 | 63.5* | -4.1 | 2.1 | -6.8
CCOC(=O)c1cccc(NC(=O)COc2ccc([N+](=O)[O-])cc2)c1 | -27.7 | -16.4 | 35.7 | -9.2 | 10.9 | 8.3
O=C(Nc1cnn(Cc2ccc(Cl)cc2)c1)c1ccc([N+](=O)[O-])cc1 | 14.0 | -49.5 | 15.8 | 64.2* | 11.8 | 5.5
O=C(N/N=C/c1ccc([N+](=O)[O-])cc1)c1cccnc1 | -17.9 | . | 72.2* | 1.6 | . | 2.7
O=C(Cn1c(C(F)(F)F)nc2ccccc21)Nc1ccccc1N1CCOCC1 | -36.2 | 5.2 | 39.9 | -15.3 | 21.4 | 1.5
Cc1cccc(-n2nnc(C(=O)Nc3ccc(F)cc3)c2N)c1 | -14.6 | -49.5 | 25.1 | 0.8 | 7.0 | 7.7
CCC1C(=NO)C(CC)C(c2ccccc2)NC1c1ccccc1 (centres undefined) | -8.8 | 62.7* | 21.9 | -2.4 | 0.4 | -26.7
COc1ccc2c(c1)Cc1cc(N=[N+]([O-])c3ccc4c(c3)Cc3cc(OC)ccc3-4)ccc1-2 | . | -79.8 | . | . | 113.6* | .
Cc1ccc([C@@H]2CC=C(C(=O)O)[C@H](c3ccc(Br)cc3)N2S(=O)(=O)c2ccccc2C)cc1 | 24.7 | . | 39.0* | -3.0 | . | .
O=C(O)C1C2C=CC3(CN(Cc4ccco4)C(=O)C13)O2 (centres undefined) | 1.4 | 14.8 | 12.3 | -2.5 | 6.8 | -10.4
Cc1cc(N)c2ccccc2[n+]1CCCCCCCCCC[n+]1c(C)cc(N)c2ccccc21 | . | 21.4 | . | . | 9.0 | .
Cn1ncc(Cl)c1C(=O)Nc1sc2c(c1C#N)CCCC2 | . | -107.8 | . | . | 11.5 | .
O=C1COCCOCCOCC(=O)NCCN1 | -24.1 | 1.4 | 13.4 | -14.7 | 4.3 | -18.4
Cc1cc(CNC(=O)COc2ccc(C#N)cc2)c2ccccc2n1 | -2.4 | -16.5 | 29.8 | -0.5 | 7.5 | -4.9
COC(=O)c1ccc(C)c(NS(=O)(=O)c2ccc(NC(C)=O)cc2)c1 | 1.0 | -6.0 | 7.7 | -8.9 | 11.2 | 4.3
Nc1nc(-c2ccc(Cl)cc2)cc(C(F)(F)F)n1 | -2.3 | -15.8 | 13.9 | 39.2* | 10.5 | -15.4
FC(F)(F)c1cc(CCN2CCNC[C@@H]2CC2CCCCC2)cc(C(F)(F)F)c1 | 11.8 | . | -5.6 | 51.2* | . | .
CC[C@]12c3[nH]c4cc(-c5ccco5)ccc4c3CCN1C(=O)[C@@H](CC(=O)NCCC1=CCCCC1)C[C@@H]2C(=O)N1CCN(C(=O)c2ccco2)CC1 | 44.8 | . | 42.9* | -20.9 | . | .
COc1ccc2c(c1)CCc1c(-c3noc4c3CCc3cc(OC)ccc3-4)noc1-2 | . | -6.5 | . | . | 45.0* | .
Cc1ccc2[nH]c(=O)c(CN(Cc3ccccc3)Cc3nnnn3C3CCCC3)cc2c1 | -19.4 | 57.0 | 5.4 | -23.2 | 8.7 | 6.7
COc1ccc(C[C@@H]2C(=O)N[C@H](C)C(=O)N(C)[C@@H]3Cc4ccc(cc4)Oc4cc(ccc4O)C[C@@H](C(=O)N[C@@H](C)C(=O)N[C@H](C)C(=O)N2C)N(C)C3=O)cc1 | . | 26.1 | . | . | 40.7* | .
CC(C)C(NC(=O)CCNC(=O)c1ccccc1Cl)c1nc2ccccc2[nH]1 (centres undefined) | 1.6 | . | 0.0 | -21.3 | . | .
SMILES | OX1R antag-1 | EP2 mod | OX1R antag-2 | CHO parental Ca | PGE2 EP2 inh | GPR7 antag
O=C(Nc1ccc(C(=O)N2CCOCC2)cc1)c1ccc([N+](=O)[O-])cc1 | 0.6 | . | 43.7* | -9.7 | . | -1.3
CC(C)c1ccc(NC(=O)c2cccc(NC3=NC4CS(=O)(=O)CC4S3)c2)cc1 (centres undefined) | -3.1 | . | 7.6 | 0.6 | . | 0.2
COc1cnn(-c2ccccc2)c(=O)c1SCc1ccc(Cl)c(Cl)c1 | -22.1 | 28.2 | 14.9 | -11.5 | 8.4 | -5.9
CC1CN(CC(O)COc2ccc(C(C)C)cc2)CC(C)O1 (centres undefined) | -19.4 | 12.0 | 21.2 | -9.2 | 6.8 | -6.6
Cc1cccc2[nH]c3c(N4CC=C(c5ccc(F)cc5)CC4)ncnc3c12 | 19.4 | -34.2 | 77.0* | 35.6* | 5.3 | -11.8
CCOC(=O)C1CCN(C(=O)c2ccc3c(c2)OCO3)CC1 | -3.3 | -5.4 | 10.3 | 57.0* | 5.7 | -3.2
O=C1C(Cl)=C(NS(=O)(=O)c2ccc([N+](=O)[O-])cc2)C(=O)c2ccccc21 | -0.2 | 10.9 | 44.7* | 11.6 | 3.3 | 3.2
Cc1nc2ccc(N=NC3=C(O)CCCC3=O)cc2s1 | -1.9 | -26.6 | 29.6 | -8.7 | 10.3 | 6.3
CCN(CC)S(=O)(=O)c1ccc(Oc2ccc(S(=O)(=O)N(CC)CC)cc2)cc1 | 33.2 | 7.7 | 13.9 | 57.9* | 6.2 | -7.9
COc1ccccc1CC(=O)Nc1ccccc1C(=O)O | -10.6 | 7.5 | 16.3 | -3.0 | 4.2 | 5.1
CCOc1ccccc1C(=O)Nc1nc2c(s1)C(=O)CC(C)(C)C2 | . | -21.9 | . | . | 69.1* | .
CCOc1ccc(NC(=O)Nc2ccc3nsnc3c2)cc1 | 0.9 | -67.9 | 18.1 | 2.0 | 1.1 | -2.2
Cc1ccnc(NC(=O)c2cnc(Cl)c(Cl)c2)c1 | -18.2 | . | 18.9 | -13.0 | . | -10.6
C=CCn1c(-c2cccc(Cl)c2)n[nH]c1=S | -11.0 | 20.7 | 13.8 | -3.5 | 32.6 | -9.1
Cc1ccc(C)c(NC(=O)c2ccccc2NS(=O)(=O)c2cc([N+](=O)[O-])ccc2C)c1 | 6.9 | -37.4 | 55.1* | 7.0 | 5.8 | 12.2
O=C(CSCc1ccc(Cl)cc1)Nc1cc([N+](=O)[O-])ccc1O | 13.8 | -43.2 | 104.6* | 4.8 | 1.8 | 3.1
Cc1noc(C)c1CSCC(=O)N(C)CC(=O)Nc1ccc(Cl)c(C(F)(F)F)c1 | -3.8 | . | 14.4 | -0.6 | . | .
CCOC(=O)c1ccccc1NC(=O)Cc1ccccc1OC | -24.9 | 61.7* | 20.3 | -15.1 | 0.5 | 6.6
O=C(NCCc1ccccc1)/C(=C\c1cccc([N+](=O)[O-])c1)NC(=O)c1ccco1 | -23.4 | . | 53.0* | -12.9 | . | -1.4
COc1ccc(-c2ccc3c(c2)S(=O)(=O)c2cccc(C(=O)O)c2C3=O)cc1OC | 5.9 | . | 22.2 | 0.6 | . | .
Cc1ccc([C@@H]2CC=C(C(=O)O)[C@H](c3ccc(Cl)cc3)N2S(=O)(=O)c2ccccc2C)cc1 | 32.7 | . | 49.0* | -6.2 | . | .
O=C(NCc1ccco1)c1ccc(-c2ccccc2Cl)o1 | -11.3 | -59.8 | 3.0 | 0.7 | 59.9*! | 3.9
COc1cc(/C=N/NC(=O)c2ccc3c(c2)OCCO3)c(Br)c(Br)c1O | 3.5 | . | 64.7* | -14.6 | . | -1.3
